Activity calls are given as the source filed them. The calls are words filed in the database; no cut-off is given here.
Experiments:
[1] = target: T1, von Hippel-Lindau disease tumor suppressor/AKT (Homo sapiens) (UniProt P31751+Q9Y243+P31749+P40337); test: Protac activity at VHL/AKT in human PC-3 cells assessed as reduction in S6 phosphorylation at 1 uM after 24 hrs by Western blot analysis; type: cell-based
Outline: (§1)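 PC3 cells were exposed to compound at 1 μM for 24 h, with GSK690693 as reference inhibitor. Lysates were immunoblotted for total AKT, P-AKT S473, P-PRAS40 T246 and P-S6 S240/244, with β-actin as loading control. Detection was by HRP chemiluminescence on film.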

[2] = target: T1, von Hippel-Lindau disease tumor suppressor/AKT (Homo sapiens); test: Protac activity at VHL/AKT in human PC-3 cells assessed as reduction in total AKT level at 1 uM after 24 hrs by Western blot analysis; type: cell-based; outline: as §1
[3] = target: T1, von Hippel-Lindau disease tumor suppressor/AKT (Homo sapiens); test: Protac activity at VHL/AKT in human PC-3 cells assessed as reduction in phosphorylated AKT level at 1 uM after 24 hrs by Western blot analysis; type: cell-based; outline: as §1
[4] = target: T1, von Hippel-Lindau disease tumor suppressor/AKT (Homo sapiens); test: Protac activity at VHL/AKT in human PC-3 cells assessed as reduction in PRAS40 phosphorylation at 1 uM after 24 hrs by Western blot analysis; type: cell-based; outline: as §1
[5] = target: T1, von Hippel-Lindau disease tumor suppressor/AKT (Homo sapiens); test: Protac activity at VHL/AKT in human BT-474 cells assessed as reduction in total AKT level after 24 hrs by Western blot analysis; type: cell-based; details: dose 1-10 µM
Outline: (§2)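 BT474 cells were treated 24 h with compound and lysed in IP lysis buffer (Tris pH 7.5, Triton X-100, phosphatase and protease inhibitors). Lysates were normalised by BCA and run on 4–12% Bis–Tris gels with PVDF wet transfer. Blots were probed for total AKT, P-AKT S473, P-PRAS40 T246 and P-S6 S240/244, with β-actin loading control and HRP chemiluminescence.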

[6] = system: MDA-MB-468; test: Induction of apoptosis in human MDA-MB-468 cells at 2.5 uM measured upto 120 hrs by IncuCyte live-cell automated imaging analysis; type: functional
Outline: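 MDA-MB-468 cells (1–3 × 10³/well, triplicate wells) grown with compound in DMEM/10% FBS at 37 °C, 5% CO₂. DRAQ7 at 1.5 μM was added to the medium, and apoptotic red-fluorescent counts were imaged on an IncuCyte over 5 days.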

[7] = system: PC-3; test: Antiproliferative activity against human PC-3 cells assessed as growth inhibition incubated for 5 days by IncuCyte live-cell imaging analysis; type: functional; details: PC-3, 120 h, time 5 day
[8] = mouse, in vivo, ip, 50 mg/kg, 2 h
[9] = system: MDA-MB-468; test: Antiproliferative activity against human MDA-MB-468 cells assessed as growth inhibition incubated for 5 days by IncuCyte live-cell imaging analysis; type: functional; details: MDA-MB-468, 120 h, time 5 day
[10] = system: BT-474; test: Inhibition of colony formation in human BT-474 cells at 0.1 to 10 uM after 14 days by crystal violet staining based assay; type: functional, cell-based; details: dose 0.1-10 µM, time 14.0 day
Outline: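 BT474 cells were cultured 14 days with compound, and medium plus compound was replenished every 2 days. Viable cells were stained with 0.5% crystal violet and quantified.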

[11] = system: BT-474; test: Antiproliferative activity against human BT-474 cells assessed as growth inhibition incubated for 5 days by IncuCyte live-cell imaging analysis; type: functional; details: BT-474, 120 h, time 5 day
[12] = system: Mus musculus; test: Toxicity in Swiss albino mouse assessed as tolerability at 50 mg/kg, ip measured upto 8 hrs by LC-MS/MS method; type: organism-based; details: in vivo
[13] = target: T2, Protein cereblon/AKT (Homo sapiens) (UniProt P31751+Q9Y243+P31749+Q96SW2); test: Protac activity at CRBN/AKT in human PC-3 cells assessed as reduction in phosphorylated AKT level at 1 uM after 24 hrs by Western blot analysis; type: cell-based; outline: as §1
[14] = target: T2, Protein cereblon/AKT (Homo sapiens); test: Protac activity at CRBN/AKT in human PC-3 cells assessed as reduction in total AKT level at 1 uM after 24 hrs by Western blot analysis; type: cell-based; outline: as §1
[15] = target: T1, von Hippel-Lindau disease tumor suppressor/AKT (Homo sapiens); test: Protac activity at VHL/AKT in human BT-474 cells assessed as reduction in phosphorylated AKT level at 5 to 10 uM after 24 hrs by Western blot analysis; type: cell-based; details: dose 5-10 µM; outline: as §2
[16] = target: T1, von Hippel-Lindau disease tumor suppressor/AKT (Homo sapiens); test: Protac activity at VHL/AKT in human BT-474 cells assessed as reduction in total AKT level at 5 to 10 uM after 24 hrs by Western blot analysis; type: cell-based; details: dose 5-10 µM; outline: as §2
[17] = target: T2, Protein cereblon/AKT (Homo sapiens); test: Protac activity at CRBN/AKT in human PC-3 cells assessed as reduction in S6 phosphorylation at 1 uM after 24 hrs by Western blot analysis; type: cell-based; outline: as §1
[18] = target: T2, Protein cereblon/AKT (Homo sapiens); test: Protac activity at CRBN/AKT in human PC-3 cells assessed as reduction in PRAS40 phosphorylation at 1 uM after 24 hrs by Western blot analysis; type: cell-based; outline: as §1
[19] = in vivo; details: Swiss albino, mouse, ip, 50 mg/kg
[20] = in vivo; details: Swiss albino, mouse, ip, 50 mg/kg; remark: listed apart in the source
[21] = target: T2, Protein cereblon/AKT (Homo sapiens); test: Protac activity at CRBN/AKT in human BT-474 cells assessed as reduction in PRAS40 phosphorylation at 1 uM after 24 hrs by Western blot analysis; type: cell-based; outline: as §2

CCn1c(-c2nonc2N)nc2c(C#CC(C)(C)O)ncc(OCCCNCCCC(=O)NCCCCCCCCCCC(=O)N[C@H](C(=O)N3C[C@H](O)C[C@H]3C(=O)NCc3ccc(-c4scnc4C)cc3)C(C)(C)C)c21
Activity [1]: Active | Activity [2]: Active | Activity [3]: Active | Activity [4]: inactive

CCn1c(-c2nonc2N)nc2c(C#CC(C)(C)O)ncc(OCCCNCCCC(=O)NCCOCCOCCOCCOCCOCCC(=O)N[C@H](C(=O)N3C[C@H](O)C[C@H]3C(=O)NCc3ccc(-c4scnc4C)cc3)C(C)(C)C)c21
Activity [2]: inactive | Activity [3]: inactive

CCn1c(-c2nonc2N)nc2c(C#CC(C)(C)O)ncc(OCCCNCCCC(=O)NCCOCCOCCOCC(=O)N[C@H](C(=O)N3C[C@H](O)C[C@H]3C(=O)NCc3ccc(-c4scnc4C)cc3)C(C)(C)C)c21
Activity [2]: inactive | Activity [3]: inactive

Cc1ncsc1-c1ccc(CNC(=O)[C@@H]2C[C@@H](O)CN2C(=O)[C@@H](NC(=O)CCCCNC(=O)CCNC[C@@H](C(=O)N2CCN(c3ncnc4c3[C@H](C)C[C@H]4O)CC2)c2ccc(Cl)cc2)C(C)(C)C)cc1
Activity [5]: Dose-dependent effect

C[C@@H]1C[C@@H](O)c2ncnc(N3CCN(C(=O)[C@H](CNCCC(=O)NCCCCCCCCNc4cccc5c4C(=O)N(C4CCC(=O)NC4=O)C5=O)c4ccc(Cl)cc4)CC3)c21 (stereo partly specified)
Activity [6]: < 3% | GI50 [7]: 7.4 µM | Cmax [8]: 1.4 µM | GI50 [9]: 5.7 µM | inhibition [10]: Active | GI50 [11]: 0.7 µM | Activity [12]: Non-Toxic

CCn1c(-c2nonc2N)nc2c(C#CC(C)(C)O)ncc(OCCCNCCCC(=O)NCCOCCOCCOCCOCCOCCNc3cccc4c3C(=O)N(C3CCC(=O)NC3=O)C4=O)c21 (stereo unspecified)
Activity [13]: Active | Activity [14]: Active

CCn1c(-c2nonc2N)nc2c(C#CC(C)(C)O)ncc(OCCCNCCCC(=O)NCCOCCNc3cccc4c3C(=O)N(C3CCC(=O)NC3=O)C4=O)c21 (stereo unspecified)
Activity [13]: Active | Activity [14]: Active

CCn1c(-c2nonc2N)nc2c(C#CC(C)(C)O)ncc(OCCCNCCCC(=O)NCCOCCOCCOCCNc3cccc4c3C(=O)N(C3CCC(=O)NC3=O)C4=O)c21 (stereo unspecified)
Activity [13]: Active | Activity [14]: Active

CCn1c(-c2nonc2N)nc2c(C#CC(C)(C)O)ncc(OCCCNCCCC(=O)NCCOCCOCCOCCC(=O)N[C@H](C(=O)N3C[C@H](O)C[C@H]3C(=O)NCc3ccc(-c4scnc4C)cc3)C(C)(C)C)c21
Activity [2]: inactive | Activity [3]: inactive

CCn1c(-c2nonc2N)nc2c(C#CC(C)(C)O)ncc(OCCCNCCCC(=O)NCCOCCOCC(=O)N[C@H](C(=O)N3C[C@H](O)C[C@H]3C(=O)NCc3ccc(-c4scnc4C)cc3)C(C)(C)C)c21
Activity [2]: inactive | Activity [3]: inactive

CCn1c(-c2nonc2N)nc2c(C#CC(C)(C)O)ncc(OCCCNCCCC(=O)NCCOCCOCCNc3cccc4c3C(=O)N(C3CCC(=O)NC3=O)C4=O)c21 (stereo unspecified)
Activity [13]: Active | Activity [14]: Active

Cc1ncsc1-c1ccc([C@H](C)NC(=O)[C@H]2C[C@H](O)CN2C(=O)[C@@H](NC(=O)CCCCCCCCCCC(=O)NCCNC[C@@H](C(=O)N2CCN(c3ncnc4c3[C@H](C)C[C@H]4O)CC2)c2ccc(Cl)cc2)C(C)(C)C)cc1
GI50 [11]: 3.1 µM

Cc1ncsc1-c1ccc(CNC(=O)[C@@H]2C[C@@H](O)CN2C(=O)[C@@H](NC(=O)COCCNC(=O)CCNC[C@@H](C(=O)N2CCN(c3ncnc4c3[C@H](C)C[C@H]4O)CC2)c2ccc(Cl)cc2)C(C)(C)C)cc1
Activity [15]: Active | Activity [16]: Active

CCn1c(-c2nonc2N)nc2c(C#CC(C)(C)O)ncc(OCCCNCCCC(=O)NCCOCCOCCOCCOCCNc3cccc4c3C(=O)N(C3CCC(=O)NC3=O)C4=O)c21 (stereo unspecified)
Activity [13]: Active | Activity [14]: Active

CCn1c(-c2nonc2N)nc2c(C#CC(C)(C)O)ncc(OCCCNCCCC(=O)NCCOCCOCCC(=O)N[C@H](C(=O)N3C[C@H](O)C[C@H]3C(=O)NCc3ccc(-c4scnc4C)cc3)C(C)(C)C)c21
Activity [2]: inactive | Activity [3]: inactive

C[C@@H]1C[C@@H](O)c2ncnc(N3CCN(C(=O)[C@H](CNCCC(=O)NCCCCCCCCNc4cccc5c4C(=O)N(C4CCC(=O)N(C)C4=O)C5=O)c4ccc(Cl)cc4)CC3)c21 (stereo partly specified)
GI50 [11]: 3.3 µM

CC(C)NC[C@@H](C(=O)N1CCN(c2ncnc3c2[C@H](C)C[C@H]3O)CC1)c1ccc(Cl)cc1 [IPATASERTIB]
GI50 [7]: 7.6 µM | GI50 [9]: 3.7 µM

CCn1c(-c2nonc2N)nc2c(C#CC(C)(C)O)ncc(OCCCNCCCC(=O)NCCCCCCCCNc3cccc4c3C(=O)N(C3CCC(=O)NC3=O)C4=O)c21 (stereo unspecified)
Activity [13]: Active | Activity [17]: Active | Activity [14]: Active | Activity [18]: inactive

CCn1c(-c2nonc2N)nc2c(C#CC(C)(C)O)ncc(OCCCNCCCC(=O)NCCOCCC(=O)N[C@H](C(=O)N3C[C@H](O)C[C@H]3C(=O)NCc3ccc(-c4scnc4C)cc3)C(C)(C)C)c21
Activity [2]: inactive | Activity [3]: inactive

CCn1c(-c2nonc2N)nc2c(C#CC(C)(C)O)ncc(OCCCNCCCC(=O)NCCOCC(=O)N[C@H](C(=O)N3C[C@H](O)C[C@H]3C(=O)NCc3ccc(-c4scnc4C)cc3)C(C)(C)C)c21
Activity [2]: inactive | Activity [3]: inactive

CCn1c(-c2nonc2N)nc2c(C#CC(C)(C)O)ncc(OCCCNCCCC(=O)NCCOCCOCCOCCOCCC(=O)N[C@H](C(=O)N3C[C@H](O)C[C@H]3C(=O)NCc3ccc(-c4scnc4C)cc3)C(C)(C)C)c21
Activity [2]: inactive | Activity [3]: inactive

Cc1ncsc1-c1ccc([C@H](C)NC(=O)[C@@H]2C[C@@H](O)CN2C(=O)[C@@H](NC(=O)CCCCCCCCCCC(=O)NCCNC[C@@H](C(=O)N2CCN(c3ncnc4c3[C@H](C)C[C@H]4O)CC2)c2ccc(Cl)cc2)C(C)(C)C)cc1
Cmax at 8 h [19]: 3 µM | Activity [6]: < 3% | GI50 [7]: 9.2 µM | GI50 [9]: 3.8 µM | GI50 [11]: 1.3 µM | Activity [12]: Non-Toxic | Cmax at 2 h [20]: 3.5 µM

C[C@@H]1C[C@@H](O)c2ncnc(N3CCN(C(=O)[C@H](CNCCNC(=O)CCCCCCCCNc4cccc5c4C(=O)N(C4CCC(=O)NC4=O)C5=O)c4ccc(Cl)cc4)CC3)c21 (stereo partly specified)
Activity [21]: Active
